Source: ChEMBL document CHEMBL1143019, “Hybrid molecules of estrone: new compounds with potential antibacterial, antifungal, and antiproliferative activities” (2007)

Key:
Staphylococcus aureus [1] = experiment: Antibacterial activity against Staphylococcus aureus SG 511 after 24 hrs by micro-broth dilution method; type: functional; conditions: SG 511, 24 h
Procedure, shortened: (§1)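 Microbroth dilution per NCCLS guidelines. Bacteria grown overnight at 37 °C in Mueller–Hinton broth. Compound solution serially diluted twofold in MHB, then wells inoculated to a final 5×10⁵ CFU/mL. Incubated 24 h at 37 °C. MIC (µg/mL) read on an automatic plate reader as the lowest dilution allowing no visible growth.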

Staphylococcus aureus [2] = experiment: Antibacterial activity against methicillin-resistant Staphylococcus aureus 994/93 after 24 hrs by micro-broth dilution method; type: functional
Procedure, shortened: (§2)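 Broth microdilution per NCCLS in Mueller–Hinton broth. Overnight cultures grown at 37 °C. Compound serially diluted twofold, then wells inoculated to a final 5×10⁵ CFU/mL. Plates held at 37 °C for 24 h. MIC (µg/mL) read on an automatic plate reader as the lowest dilution with no visible growth.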

Staphylococcus aureus [3] = experiment: Antibacterial activity against methicillin-resistant Staphylococcus aureus 134/94 after 24 hrs by microbroth dilution method; type: functional; procedure, shortened: as §2
Micrococcus luteus = experiment: Antibacterial activity against Micrococcus luteus ATCC 10240 after 24 hrs by microbroth dilution method; type: functional; conditions: ATCC 10240, 24 h; procedure, shortened: as §1
Enterococcus faecalis = experiment: Antibacterial activity against Enterococcus faecalis 1528 after 24 hrs by micro-broth dilution method; type: functional; procedure, shortened: as §1
[4] = system: Mycolicibacterium smegmatis; experiment: Antimicrobial activity against Mycobacterium smegmatis SG 987 after 24 hrs by micro-broth dilution method; type: functional; procedure, shortened: as §1
Mycolicibacterium aurum = experiment: Antimicrobial activity against Mycobacterium aurum SB 66 after 24 hrs by micro-broth dilution method; type: functional; procedure, shortened: as §1
Mycolicibacterium vaccae = experiment: Antimicrobial activity against Mycobacterium vaccae 10670 after 24 hrs by micro-broth dilution method; type: functional; procedure, shortened: as §1
[5] = system: Mycolicibacterium fortuitum; experiment: Antimicrobial activity against Mycobacterium fortuitum Borstel after 24 hrs by microbroth dilution method; type: functional; procedure, shortened: as §1
[6] = system: Mycobacterium tuberculosis; experiment: Antimicrobial activity against Mycobacterium tuberculosis My 331/88 after 14 days; type: functional; conditions: 336 h
[7] = system: Mycobacterium tuberculosis; experiment: Antimicrobial activity against Mycobacterium tuberculosis My 331/88 after 21 days; type: functional; conditions: 504 h
Mycobacterium avium [8] = experiment: Antimicrobial activity against Mycobacterium avium My 330/88 after 14 days; type: functional; conditions: 336 h
Mycobacterium avium [9] = experiment: Antimicrobial activity against Mycobacterium avium My 330/88 after 21 days; type: functional; conditions: 504 h
Mycobacterium kansasii [10] = experiment: Antimicrobial activity against Mycobacterium kansasii My 235/80 after 7 days; type: functional; conditions: 168 h
Procedure, shortened: (§3)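 Run in Šula semisynthetic liquid medium containing bovine serum. Compounds added as DMSO solutions at final concentrations of […]. Each strain was also inoculated onto Löwenstein–Jensen medium to control inoculum sterility and growth.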

Mycobacterium kansasii [11] = experiment: Antimicrobial activity against Mycobacterium kansasii My 235/80 after 14 days; type: functional; conditions: 336 h; procedure, shortened: as §3
Mycobacterium kansasii [12] = experiment: Antimicrobial activity against Mycobacterium kansasii My 235/80 after 21 days; type: functional; conditions: 504 h; procedure, shortened: as §3
Mycobacterium kansasii [13] = experiment: Antimicrobial activity against Mycobacterium kansasii My 6509/96 after 7 days; type: functional; conditions: 168 h; procedure, shortened: as §3
Mycobacterium kansasii [14] = experiment: Antimicrobial activity against Mycobacterium kansasii My 6509/96 after 14 days; type: functional; conditions: 336 h; procedure, shortened: as §3
Mycobacterium kansasii [15] = experiment: Antimicrobial activity against Mycobacterium kansasii My 6509/96 after 21 days; type: functional; conditions: 504 h; procedure, shortened: as §3
Candida albicans [16] = experiment: Antifungal activity against Candida albicans ATCC 44859 after 24 hrs; type: functional; conditions: ATCC 44859, 24 h
Procedure, shortened: (§4)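 Modified NCCLS M27-A broth microdilution with clinical isolates subcultured on Sabouraud dextrose agar. Suspensions diluted 1:50 in RPMI 1640 to give a final inoculum of 0.5–2.5×10³ CFU/mL for yeasts or 0.5–5×10⁴ CFU/mL for molds. The RPMI had L-glutamine, no bicarbonate, and 0.165 M MOPS to pH 7.0. Twofold dilutions from 250 to 0.49. Plates held at 35 °C, humid, without agitation. MIC is the lowest concentration giving ≥80% inhibition versus drug-free control, read at 24 and 48 h.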

Candida albicans [17] = experiment: Antifungal activity against Candida albicans ATCC 44859 after 48 hrs; type: functional; conditions: ATCC 44859, 48 h; procedure, shortened: as §4
Candida tropicalis [18] = experiment: Antifungal activity against Candida tropicalis 156 after 24 hrs; type: functional; procedure, shortened: as §4
Candida tropicalis [19] = experiment: Antifungal activity against Candida tropicalis 156 after 48 hrs; type: functional; procedure, shortened: as §4
Pichia kudriavzevii [20] = experiment: Antifungal activity against Candida krusei E28 after 24 hrs; type: functional; procedure, shortened: as §4
Pichia kudriavzevii [21] = experiment: Antifungal activity against Candida krusei E28 after 48 hrs; type: functional; procedure, shortened: as §4
Nakaseomyces glabratus [22] = experiment: Antifungal activity against Candida glabrata 20/I after 24 hrs; type: functional; procedure, shortened: as §4
Nakaseomyces glabratus [23] = experiment: Antifungal activity against Candida glabrata 20/I after 48 hrs; type: functional; procedure, shortened: as §4
Trichosporon beigelii [24] = experiment: Antifungal activity against Trichosporon beigelii 1188 after 24 hrs; type: functional; procedure, shortened: as §4
Trichosporon beigelii [25] = experiment: Antifungal activity against Trichosporon beigelii 1188 after 48 hrs; type: functional; procedure, shortened: as §4
Aspergillus fumigatus [26] = experiment: Antifungal activity against Aspergillus fumigatus 231 after 24 hrs; type: functional; procedure, shortened: as §4
Aspergillus fumigatus [27] = experiment: Antifungal activity against Aspergillus fumigatus 231 after 48 hrs; type: functional; procedure, shortened: as §4
Lichtheimia corymbifera [28] = experiment: Antifungal activity against Absidia corymbifera 272 after 24 hrs; type: functional; procedure, shortened: as §4
Lichtheimia corymbifera [29] = experiment: Antifungal activity against Absidia corymbifera 272 after 48 hrs; type: functional; procedure, shortened: as §4
Trichophyton benhamiae [30] = experiment: Antifungal activity against Trichophyton mentagrophytes 445 after 72 hrs; type: functional, Arthroderma benhamiae
Procedure, shortened: (§5)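 Same modified M27-A microdilution with the mold inoculum of 0.5–5×10⁴ CFU/mL. Medium was RPMI 1640 with L-glutamine, no bicarbonate, and 0.165 M MOPS at pH 7.0. Twofold dilutions from 250 to 0.49. Incubated at 35 °C in a humid atmosphere.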

Trichophyton benhamiae [31] = experiment: Antifungal activity against Trichophyton mentagrophytes 445 after 120 hrs; type: functional, Arthroderma benhamiae; procedure, shortened: as §5
L929 = experiment: Antiproliferative activity against mouse L929 cells after 72 hrs; type: functional; conditions: L929, 72 h
Procedure, shortened: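 About 10,000 adherent cells per well in RPMI 1640 with 10% heat-inactivated FBS and penicillin/streptomycin, without HEPES. Exposed to 10 concentrations for 72 h at 37 °C in humidified 5% CO₂. Monolayers fixed with glutaraldehyde, stained 15 min with 0.05% methylene blue, and eluted with 0.33 N HCl; OD read at 630 nm. GI50 derived from dose–response curves relative to control.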

K562 = experiment: Antiproliferative activity against human K562 cells after 72 hrs; type: functional; conditions: K562, 72 h
Procedure, shortened: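 About 10,000 suspension cells per well in RPMI 1640 with 10% heat-inactivated FBS and penicillin/streptomycin, without HEPES. Exposed to 10 concentrations for 72 h at 37 °C in humidified 5% CO₂. Wells diluted 1:50 in CASYTON and counted electronically, each result the mean of three successive counts. GI50 is where the concentration–response curve crosses 50% of control cell count.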

HeLa = experiment: Cytotoxicity against human HeLa cells after 72 hrs; type: functional; conditions: for CC50: Homo sapiens, HeLa, 72 h
Procedure, shortened: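 About 10,000 cells per well in RPMI 1640 were preincubated 48 h without compound. The 10 test concentrations were then applied onto the monolayers and incubated 72 h at 37 °C in humidified 5% CO₂. Monolayers fixed with glutaraldehyde, stained with 0.05% methylene blue, and eluted with 0.33 N HCl; optical density measured at 630 nm.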

| SMILES | MIC (Staphylococcus aureus [1]) | MIC (Staphylococcus aureus [2]) | MIC (Staphylococcus aureus [3]) | MIC (Micrococcus luteus) | MIC (Enterococcus faecalis) | MIC [4] | MIC (Mycolicibacterium aurum) | MIC (Mycolicibacterium vaccae) | MIC [5] | MIC [6] | MIC [7] | MIC (Mycobacterium avium [8]) | MIC (Mycobacterium avium [9]) | MIC (Mycobacterium kansasii [10]) | MIC (Mycobacterium kansasii [11]) | MIC (Mycobacterium kansasii [12]) | MIC (Mycobacterium kansasii [13]) | MIC (Mycobacterium kansasii [14]) | MIC (Mycobacterium kansasii [15]) | MIC (Candida albicans [16]) | also measured |
| --- | --- | --- | --- | --- | --- | --- | --- | --- | --- | --- | --- | --- | --- | --- | --- | --- | --- | --- | --- | --- | --- |
| C[C@]12CC[C@@H]3c4ccc(OCCCCCCC[n+]5ccccc5)cc4CC[C@H]3[C@@H]1CCC2=O.[Br-] | 3.12 µg/mL | 6.25 µg/mL | 25 µg/mL | 0.8 µg/mL | 12.5 µg/mL | 3.12 µg/mL | 6.25 µg/mL | 3.12 µg/mL | 6.25 µg/mL | 16 µM | 32 µM | 32 µM | 32 µM | 16 µM | 32 µM | 32 µM | 16 µM | 32 µM | 32 µM | 3.9 µM | MIC (Candida albicans [17]): 3.9 µM; MIC (Candida tropicalis [18]): 15.6 µM; MIC (Candida tropicalis [19]): 15.6 µM; MIC (Pichia kudriavzevii [20]): 15.6 µM; MIC (Pichia kudriavzevii [21]): 31.3 µM; MIC (Nakaseomyces glabratus [22]): 7.8 µM; MIC (Nakaseomyces glabratus [23]): 15.6 µM; MIC (Trichosporon beigelii [24]): 3.9 µM; MIC (Trichosporon beigelii [25]): 7.8 µM; MIC (Aspergillus fumigatus [26]): 3.9 µM; MIC (Aspergillus fumigatus [27]): 62.5 µM; MIC (Lichtheimia corymbifera [28]): > 250 µM; MIC (Lichtheimia corymbifera [29]): > 250 µM; MIC (Trichophyton benhamiae [30]): 31.3 µM; MIC (Trichophyton benhamiae [31]): 62.5 µM; GI50 (L929): 16.7 µg/mL; GI50 (K562): 5.3 µg/mL; CC10 (HeLa): 5.1 µg/mL; CC50 (HeLa): 17.5 µg/mL |
| C[C@]12CC[C@@H]3c4ccc(OCCCCCCC[n+]5ccc(SCc6ccccc6)cc5)cc4CC[C@H]3[C@@H]1CCC2=O.[Br-] | 3.12 µg/mL | 3.12 µg/mL | 3.12 µg/mL | 0.4 µg/mL | 6.25 µg/mL | 1.56 µg/mL | 3.12 µg/mL | 1.56 µg/mL | 6.25 µg/mL | 4 µM | 8 µM | 2 µM | 2 µM | 8 µM | 8 µM | 8 µM | 8 µM | 8 µM | 16 µM | 3.9 µM | MIC (Candida albicans [17]): 3.9 µM; MIC (Candida tropicalis [18]): 15.6 µM; MIC (Candida tropicalis [19]): 15.6 µM; MIC (Pichia kudriavzevii [20]): 7.8 µM; MIC (Pichia kudriavzevii [21]): 7.8 µM; MIC (Nakaseomyces glabratus [22]): 15.6 µM; MIC (Nakaseomyces glabratus [23]): 15.6 µM; MIC (Trichosporon beigelii [24]): 3.9 µM; MIC (Trichosporon beigelii [25]): 7.8 µM; MIC (Aspergillus fumigatus [26]): 15.6 µM; MIC (Aspergillus fumigatus [27]): 31 µM; MIC (Lichtheimia corymbifera [28]): 31 µM; MIC (Lichtheimia corymbifera [29]): 31 µM; MIC (Trichophyton benhamiae [30]): 7.8 µM; MIC (Trichophyton benhamiae [31]): 7.8 µM; GI50 (L929): 4 µg/mL; GI50 (K562): 2.3 µg/mL; CC10 (HeLa): 1.2 µg/mL; CC50 (HeLa): 3.1 µg/mL |
